From ChEMBL document CHEMBL1137111, “Application of multi-component reactions to antimalarial drug discovery. Part 1: Parallel synthesis and antiplasmodial activity of new 4-aminoquinoline Ugi adducts” (Bioorg Med Chem Lett, 2004)

What was measured:
Format in all cases: functional, organism-based
Plasmodium falciparum [1] = assay: Antimalarial activity against chloroquine-sensitive Plasmodium falciparum D10
Plasmodium falciparum [2] = assay: Antimalarial activity against chloroquine-resistant Plasmodium falciparum K1
Plasmodium falciparum [3] = assay: Antimalarial activity against chloroquine-resistant Plasmodium falciparum W2
Method in brief: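 W2 parasites in RPMI-1640 with 10% human serum, synchronized with 5% D-sorbitol. From ring stage, exposed 48 h to a concentration series added from DMSO stocks (≤0.1% DMSO; controls 0.1% DMSO). Fixed 48 h in 1% formaldehyde/PBS pH 7.4 at room temperature, stained with 1 nM YOYO-1, and parasitemia read by flow cytometry. IC50 from % control parasitemia by nonlinear regression, duplicate experiments.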

With `CC(C)(C)NC(=O)CN(CCCNc1ccnc2cc(Cl)ccc12)C(=O)c1cnccn1` the IC50 (Plasmodium falciparum [1]) was 1370 nM, the IC50 (Plasmodium falciparum [2]) was 2290 nM and the IC50 (Plasmodium falciparum [3]) was 1650 nM.

`CC(C)(C)NC(=O)CN(CCNc1ccnc2cc(Cl)ccc12)C(=O)c1cnccn1` showed an IC50 (Plasmodium falciparum [1]) of 710 nM, an IC50 (Plasmodium falciparum [2]) of 1130 nM and an IC50 (Plasmodium falciparum [3]) of 1190 nM.

`O=C(CN(CCCNc1ccnc2cc(Cl)ccc12)C(=O)c1ccncc1)NC1CCCCC1` gave an IC50 (Plasmodium falciparum [1]) of 230 nM, an IC50 (Plasmodium falciparum [2]) of 70 nM and an IC50 (Plasmodium falciparum [3]) of 1560 nM.

`O=C(CN(CCCNc1ccnc2cc(Cl)ccc12)C(=O)c1cnccn1)NC1CCCCC1` showed an IC50 (Plasmodium falciparum [1]) of 240 nM, an IC50 (Plasmodium falciparum [2]) of 520 nM and an IC50 (Plasmodium falciparum [3]) of 870 nM.

`O=C(CN(CCNc1ccnc2cc(Cl)ccc12)C(=O)c1ccncc1)NC1CCCCC1` was tested, and the IC50 (Plasmodium falciparum [1]) was 540 nM, the IC50 (Plasmodium falciparum [2]) was 530 nM and the IC50 (Plasmodium falciparum [3]) was 610 nM.

Work on `CC(C)(C)NC(=O)CN(CCNc1ccnc2cc(Cl)ccc12)C(=O)c1ccncc1` yielded an IC50 (Plasmodium falciparum [1]) of 1060 nM, an IC50 (Plasmodium falciparum [2]) of 1100 nM and an IC50 (Plasmodium falciparum [3]) of 990 nM.

With `O=C(CN(CCCNc1ccnc2cc(Cl)ccc12)C(=O)c1ccc(O)cc1O)NC1CCCCC1` the IC50 (Plasmodium falciparum [1]) was 1670 nM, the IC50 (Plasmodium falciparum [2]) was 3820 nM and the IC50 (Plasmodium falciparum [3]) was 5930 nM.

Molecule `O=C(CN(CCNc1ccnc2cc(Cl)ccc12)C(=O)c1cnccn1)NC1CCCCC1` has an IC50 (Plasmodium falciparum [1]) of 790 nM, an IC50 (Plasmodium falciparum [2]) of 1350 nM and an IC50 (Plasmodium falciparum [3]) greater than 10000 nM.

`CC(C)(C)NC(=O)CN(CCCNc1ccnc2cc(Cl)ccc12)C(=O)c1ccncc1` showed an IC50 (Plasmodium falciparum [1]) greater than 20000 nM, an IC50 (Plasmodium falciparum [2]) of 18200 nM and an IC50 (Plasmodium falciparum [3]) of 3800 nM.
